Screening data (PubChem)
IMP-1 inh-1 – inhibitors of Pseudomonas aeruginosa IMP-1 metallo-beta-lactamase; inhibition, % at 5.6 µM; AID 1556; purified IMP-1, nitrocefin hydrolysis, epi-absorbance fluorescence; 290,000 tested, 0.45% active;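 active = inhibition above the mean plus 3 SD of all compounds in the same screening run, cut at about 4.5% in these data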;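 note: 0% = IMP-1 with DMSO and 100% = DMSO wells lacking enzyme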
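Assay system: purified recombinant IMP-1 beta-lactamase. Input: IMP-1 0.2 nM before substrate addition. Buffer or medium: Zinc- and detergent-supplemented HEPES buffer, pH 7.1. Schedule: 25 °C, 15 min preincubation, 25 min reaction. Signal: Epi-absorbance fluorescence, 480 nm excitation, 530 nm emission. Evaluation: percent inhibition from optical density relative to buffer-blank wells.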
VIM-2 inh – blocks Pseudomonas aeruginosa VIM-2 metallo-beta-lactamase; purified VIM-2, nitrocefin hydrolysis, epi-absorbance fluorescence; inhibition, % at 5.6 µM; 290,000 tested, 0.89% active; AID 1527;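 active = inhibition above the mean of all tested compounds plus 3 SD, cutoff set per screening run, cut at about 7.5% in these data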;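 note: red hydrolysis product quenches plate fluorescence so inhibitors raise well fluorescence; 0% = enzyme with DMSO and 100% = DMSO without enzyme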
HTR2A ag – activates the mouse 5-HT2A serotonin receptor; P35363; CHO-K1 mHTR2A beta-arrestin complementation, luminescence; percent of 30 µM serotonin response; activation, % at 7.6 µM; 360,000 tested, 0.66% active; AID 624169;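 active = activation above a run cutoff, the mean activation of all tested compounds plus 3 SD, cut at about 14% in these data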;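 note: 0% = plate median of compound wells and 100% = 30 µM serotonin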
Target sequence (P35363 whole entry, looked up): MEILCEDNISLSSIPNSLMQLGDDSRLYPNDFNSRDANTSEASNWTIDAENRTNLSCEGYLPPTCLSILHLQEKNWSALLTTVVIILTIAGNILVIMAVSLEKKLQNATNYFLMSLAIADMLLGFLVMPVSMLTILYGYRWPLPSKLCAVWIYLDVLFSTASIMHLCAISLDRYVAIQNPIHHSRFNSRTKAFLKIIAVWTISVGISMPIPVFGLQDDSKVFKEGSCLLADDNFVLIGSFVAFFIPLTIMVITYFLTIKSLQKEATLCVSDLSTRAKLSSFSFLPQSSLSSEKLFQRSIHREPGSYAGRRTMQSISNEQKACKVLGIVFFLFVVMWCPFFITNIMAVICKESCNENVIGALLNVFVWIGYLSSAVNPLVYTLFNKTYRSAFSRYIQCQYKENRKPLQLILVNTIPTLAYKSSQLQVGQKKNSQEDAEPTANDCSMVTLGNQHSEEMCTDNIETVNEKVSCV
dFosB activator – mouse delta FosB homodimer activation | purified delta FosB, TAMRA-CDK5 oligo fluorescence polarization; percent of positive-control signal above neutral wells | P13346 | activation, % at 25 µM | 340,000 tested, 0.99% active;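 active = mean activation above about 17%, with every replicate also reaching it, limit read from the data, passing the limit was not always enough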
IMP-1 inh-2 – selectivity counter-screen for VIM-2 inhibitors: IMP-1 metallo-beta-lactamase inhibitors; shares compounds with VIM-2 inh; purified IMP-1, nitrocefin hydrolysis, epi-absorbance fluorescence; inhibition, % at 5.6 µM; 1,300 tested, under 10 active; AID 1856; call rule not given here;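 note: 0% = enzyme with vehicle and 100% = vehicle without enzyme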
VIM-2 FRET ctr – counter-screen for VIM-2 inhibitors: epi-absorbance artifacts via FRET; shares compounds with VIM-2 inh; purified VIM-2, CCF2 FRET substrate hydrolysis; inhibition, % at 5.6 µM; 1,300 tested, 23% active;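 active = inhibition above the mean of all tested compounds plus 3 SD, cut at about 19% in these data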;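 note: 0% = VIM-2 plus DMSO and 100% = no enzyme wells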
TEM-1 inh – TEM-1 inhibition, counter-screen for VIM-2 inhibitors | 1,300 tested, 3% active | Purified TEM-1, nitrocefin hydrolysis, epi-absorbance fluorescence | inhibition, % at 5.6 µM | shares compounds with VIM-2 inh | AID 1866;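 active = inhibition above that campaign's mean inhibition plus 3 SD, cut at about 0.46% in these data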;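 note: 0% = TEM-1 with DMSO and 100% = TEM-1 with 100 µM potassium clavulanate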
VIM-2 inh conf – confirmation of P. aeruginosa VIM-2 metallo-beta-lactamase inhibitors; shares compounds with VIM-2 inh; purified VIM-2, nitrocefin hydrolysis, epi-absorbance; inhibition, % at 5.6 µM; 1,300 tested, 96% active; AID 2187;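 active = inhibition of the VIM-2 beta-lactamase enzyme above about 11% from the earlier first-round screen, limit read from the data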;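 note: 0% = VIM-2 with DMSO and 100% = buffer wells without enzyme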
Starred values were filed as active, the others as inactive; ? = inconclusive; . = no result given. Shown are actives, neighbours in structure and some others; about 2.5% of the full set was active somewhere.

SMILES	IMP-1 inh-1	VIM-2 inh	HTR2A ag	dFosB activator	IMP-1 inh-2	VIM-2 FRET ctr	TEM-1 inh	VIM-2 inh conf
Nc1ccccc1SCC(=O)Nc1ccc2c(c1)OCCO2	0	-1	5	1	.	.	.	.
Cc1ccc(Cc2c(-c3ccc(C#N)cc3)nc3c4ccccc4ccn23)cc1	.	.	-5	.	.	.	.	.
Nc1ccc(N2CCN(CCCCN3C(=O)C4CCCN4C3=O)CC2)cc1 (stereo not drawn)	-3	25*	-5	9	-10	-6	-6	11*
CCN(CC)S(=O)(=O)c1ccc(C(=O)NCc2ccc3[nH]c4c(c3c2)CCCC4)cc1	0	14*	-8	-7	0	28*	-4	20*
Cc1nnc2c(NC3CCCC3)nc3ccccc3n12	-2	12*	4	-3	-3	-4	-5	23*
CCCCN(CC)CCCNC(=O)c1cc2c(=O)n(C)c3ccccc3c2n1C	-4	25*	3	-29	-3	-1	-6	30*
O=C(CNC(=O)c1cccs1)N=Nc1c(O)[nH]c2ccc(Br)cc12	-2	-3	-4	-7	.	.	.	.
COc1ccccc1-c1n[nH]c(=S)n1Cc1ccccc1	-2	25*	-3	5	-3	52*	-9	34*
O=c1c2ccccc2oc2cc(NCCCN3CCOCC3)ccc12	0	17*	-1	?	-2	-8	-12	22*
COC(=O)c1c(NC(=O)c2ccccc2OC)sc(C(=O)N2CCOCC2)c1C	-2	14*	-2	-21	-3	2	-7	20*
COc1ccc(CNC(=O)/C=C/c2cc3c(cc2Br)OCO3)cc1	-2	-4	-2	6	.	.	.	.
Cc1c(OCC(=O)NCCCN2CCOCC2)ccc2c3c(c(=O)oc12)CCC3	-3	25*	3	-17	-2	1	-14	37*
CN1CCN(C(=O)c2ccc(-c3ccccc3)cc2)CC1	0	1	-7	1	.	.	.	.
S=c1[nH]nc(-c2cccs2)n1Cc1ccccc1	-2	43*	-2	-3	-2	67*	-9	51*
Cc1ccc2cccc(NC3OC(=O)c4ccccc43)c2n1 (stereo not drawn)	-1	14*	11	2	-3	-3	-7	5
Cc1cc(=O)oc2c(C)c(OC(C)C(=O)NCCCn3ccnc3)ccc12 (stereo not drawn)	-3	16*	5	-5	-3	-4	-7	31*
CN(C)S(=O)(=O)c1ccc(C(=O)NCc2ccc3[nH]c4c(c3c2)CCCC4)cc1	3	14*	-7	-5	1	28*	-2	25*
Clc1ccc(CSc2nnc([C@@H]3CCCN3)o2)cc1Cl	-2	1	-1	2	.	.	.	.
Cc1cc(C)n2nc(/C(C#N)=C/c3ccccn3)c(C#N)c2n1	0	45*	6	6	-3	-28	-8	7.7*
CSc1nc2nc(-c3cccs3)cc(C(F)(F)F)c2c(=O)[nH]1	-1	8	12	-14	.	.	.	.
CN1CCN(c2ccc(NC(=S)NC(=O)c3cccc4ccccc34)cc2)CC1	1	20*	-10	-2	-2	-8	-6	29*
Cc1cccc(NC(=O)c2cc(S(=O)(=O)N3CCc4ccccc43)cn2C)c1	-5	-5	-3	?	.	.	.	.
CCN(C(=O)Cn1nc(C(=O)O)c2ccccc2c1=O)C1CCCCC1	-1	-3	3	-4	.	.	.	.
O=c1[nH]nc(-c2ccc(NCCO)c([N+](=O)[O-])c2)c2ccccc12	-3	25*	-3	2	-3	2	-7	38*
COc1cccc(CNC(=O)Cn2cc([N+](=O)[O-])cn2)c1	-2	-2	-1	7	.	.	.	.
CN(C)S(=O)(=O)c1ccc(NC(=O)COc2ncnc3sccc23)cc1	-2	22*	-3	-6	-2	-4	-4	3
